Reference: publication PMC4971285 (International Journal for Parasitology: Drugs and Drug …, 2016)
Read-outs that look alike come from different tables or passages of the source.

Key:
Cardiomyocytes = assay: Cytotoxicity on primary cardiomyocytes; format: cell-based, mice; conditions: read-out: CC50 Vero/CM, cardiomyocytes, 72 h, resazurin
Outline: (§1)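 Heart muscle cells were enzymatically isolated from mouse embryo myocardia and grown in DMEM with 2.5 mM CaCl2, 2% chick embryo extract, 7% FBS and 1 mM L-glutamine. Seeded 7 × 10^4/well, cultured 24 h, then treated 72 h at 100 to 3.7 μM, with or without 30 μM heme. Resazurin 0.005% for 4 h, fluorescence at 530/600 nm. CC50 fitted against untreated control. Triplicates.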

[1] = Cytotoxicity on primary cardiomyocytes; format: cell-based, mice; conditions: mouse, primary embryonic cardiomyocytes
Outline: as §1

[2] = Cytotoxicity on Vero cells; format: cell-based; conditions: African green monkey
Outline: (§2)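 Vero cells kept in RPMI 1640 with 10% FBS at 37 °C, 5% CO2, seeded 1.5 × 10^4/well and cultured 24 h. Treated 72 h at 100 to 3.7 μM, with or without 30 μM heme in medium. Resazurin (0.005%) added for 4 h at 37 °C, fluorescence read at 530/600 nm. CC50 fitted from dose-response versus untreated control. Triplicates.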

Vero cells = assay: Cytotoxicity on Vero cells; format: cell-based
Outline: as §2

[3] = test system: T. cruzi Y trypomastigotes; assay: Trypomastigote viability; format: cell-based, Trypanosoma cruzi; conditions: 30 μM compound, 24 h, with vs without 30 μM hemin
Outline: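 Culture-derived Y-strain trypomastigotes were collected from infected Vero supernatants at 4 dpi. Parasites (2 × 10^6/100 μl) incubated 24 h at 37 °C in RPMI 1640 with 30 μM test compound, with or without 30 μM hemin. […] Viability read by resazurin (0.005%) fluorescence at 530/600 nm. Percentage death calculated against the matching untreated or hemin-only control.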

T. cruzi Y amastigotes = assay: Intracellular amastigotes in infected cardiomyocytes; format: cell-based; conditions: Trypanosoma cruzi, Cardiomyocyte, 72 h, read-out: Percentage of amastigote growth inhibition, 72 h of treatment with 10 μM of compounds
[4] = test system: T. cruzi Y epimastigote forms; assay: Epimastigote growth inhibition; format: cell-based; conditions: Trypanosoma cruzi, 72 h, read-out: IC50 (Concentration that inhibits the growth of 50% of T. cruzi Y epimastigote forms within 72 h), 72 h, in the presence of 150 μM of heme, Probit
Outline: (§3)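 Log-phase Y-strain epimastigotes (5 × 10^5/mL) treated 72 h at 28 °C in BHI with folic acid, 150 μM hemin and 10% FBS, at 50, 25 and 12.5 μM. Final DMSO ≤1%. Counted in a Neubauer chamber, with motility and morphology as viability criteria. IC50 derived by probit. Selectivity index taken as cardiomyocyte CC50 divided by epimastigote IC50.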

[5] = Epimastigote growth inhibition; format: cell-based; conditions: Trypanosoma cruzi
Outline: as §3

For `O=C(Cn1ccnc1[N+](=O)[O-])NCc1ccccc1` [Bz, benznidazole, reference compound], the CC50 (Cardiomyocytes; medium without heme) was > 100 µM, the CC50 (Cardiomyocytes; with 30 μM of heme) was > 100 µM and the CC50 at 72 h [1] was > 100 µM. For the same molecule, the CC50 at 72 h [2] was > 100 µM, the CC50 (Vero cells; read-out: CC50 Vero/CM, medium without heme, 72 h, resazurin) was > 100 µM and the CC50 (Vero cells; read-out: CC50 Vero/CM, with 30 μM of heme, 72 h, resazurin) was > 100 µM. For the same molecule, the “increase in activity (death of trypomastigote forms) by combination with hemin” value [3] was “about 1.3 fold”, the inhibition of growth at 10 µM (T. cruzi Y amastigotes) was 99.8 ± 0.4% and the IC50 [4] was 5.6 ± 0.05 µM. The selectivity ratio at 72 h [5] was > 17.9.
With `N#Cc1cnc2ccc(Cl)cc2c1Nc1ccccc1` [Compound 1a, 6-chloro-4-(phenylamino)quinoline-3-carbonitrile] the CC50 at 72 h [1] was > 100 µM, the CC50 at 72 h [2] was > 100 µM and the “increase in activity (death of trypomastigote forms) by combination with hemin” value [3] was ~1.6 fold. The inhibition of growth at 10 µM (T. cruzi Y amastigotes) was 45.5 ± 9%, the IC50 [4] was 17.6 ± 6.1 µM and the selectivity ratio at 72 h [5] was > 5.68.
Molecule `N#Cc1cnc2ccc(Cl)cc2c1Nc1cccc(F)c1` [Compound 1b, 6-chloro-4-(3’-fluorophenylamino)quinoline-3-carbonitrile] has a CC50 at 72 h [1] of 67 ± 11.6 µM, a CC50 at 72 h [2] of 69 ± 22 µM and an inhibition of growth at 10 µM (T. cruzi Y amastigotes) of 53.2 ± 10%. For the same molecule, the IC50 [4] was 16.6 ± 0.2 µM and the selectivity ratio at 72 h [5] was 4.
With `N#Cc1cnc2ccc(Cl)cc2c1Nc1ccc(F)cc1` [Compound 1c, 6-chloro-4-(4’-fluorophenylamino)quinoline-3-carbonitrile] the CC50 at 72 h [1] was > 100 µM, the CC50 at 72 h [2] was > 100 µM and the inhibition of growth at 10 µM (T. cruzi Y amastigotes) was 52.5 ± 6%. For the same molecule, the IC50 [4] was 8.8 ± 1.3 µM and the selectivity ratio at 72 h [5] was > 11.4.
For `N#Cc1cnc2ccc(Cl)cc2c1Nc1ccccc1Cl` [Compound 1d, 6-chloro-4-(2’-chlorophenylamino)quinoline-3-carbonitrile], the CC50 at 72 h [1] was 47.7 ± 13 µM, the CC50 at 72 h [2] was 64 ± 12.5 µM and the inhibition of growth at 10 µM (T. cruzi Y amastigotes) was 57.6 ± 8%. The IC50 [4] was 40 ± 13.7 µM and the selectivity ratio at 72 h [5] was 1.19.
In the case of `N#Cc1cnc2ccc(Cl)cc2c1Nc1cccc(Cl)c1` [Compound 1e, 6-chloro-4-(3’-chlorophenylamino)quinoline-3-carbonitrile], the CC50 at 72 h [1] is reported as 65.2 ± 18.5 µM, the CC50 at 72 h [2] is reported as 89 ± 18 µM and the inhibition of growth at 10 µM (T. cruzi Y amastigotes) is reported as 55.4 ± 7%. The IC50 [4] was 15.4 ± 0.7 µM and the selectivity ratio at 72 h [5] was 4.2.
In the case of `N#Cc1cnc2ccc(Cl)cc2c1Nc1cccc(Br)c1` [Compound 1f, 4-(3’-bromophenylamino)-6-chloroquinoline-3-carbonitrile], the CC50 at 72 h [1] is reported as > 100 µM, the CC50 at 72 h [2] is reported as 71 ± 26 µM and the inhibition of growth at 10 µM (T. cruzi Y amastigotes) is reported as 60.4 ± 9%. The IC50 [4] was 21.2 ± 14.2 µM and the selectivity ratio at 72 h [5] was > 4.7.
